FLuc act counter = affects firefly luciferase, flagging false hits in luciferase stimulation screens. ATPlite luciferase biochemical, luminescence, 10 min; 0 = ATP-free wells, 1 = DMSO control. AID 1027. activation factor at 10 µM. 200,000 tested, under 10 active;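 active = luciferase activation factor, scaled between plate controls, of at least 2 with compound at 10 µM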
Target sequence (P08659 whole entry, looked up): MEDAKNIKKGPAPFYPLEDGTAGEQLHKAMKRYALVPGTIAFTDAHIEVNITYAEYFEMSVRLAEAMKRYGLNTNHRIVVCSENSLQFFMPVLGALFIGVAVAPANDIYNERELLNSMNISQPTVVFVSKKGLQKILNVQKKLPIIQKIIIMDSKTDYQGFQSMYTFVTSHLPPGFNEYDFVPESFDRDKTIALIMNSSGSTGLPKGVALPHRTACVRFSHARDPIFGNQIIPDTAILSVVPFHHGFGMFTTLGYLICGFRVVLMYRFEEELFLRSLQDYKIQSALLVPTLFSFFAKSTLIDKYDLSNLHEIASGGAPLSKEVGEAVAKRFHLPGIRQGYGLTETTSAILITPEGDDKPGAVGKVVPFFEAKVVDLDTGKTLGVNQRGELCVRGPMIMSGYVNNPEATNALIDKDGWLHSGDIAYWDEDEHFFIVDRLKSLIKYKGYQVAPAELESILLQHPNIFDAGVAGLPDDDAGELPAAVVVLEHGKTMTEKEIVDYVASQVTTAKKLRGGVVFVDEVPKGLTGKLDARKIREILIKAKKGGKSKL
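test system = cell-free luciferase reagent | medium = PBS as buffer for the ATP substrate | dosing = test compounds dosed from 2 mM stocks in 100% DMSO | incubation = 10 min at ambient temperature | detection = luminescence measurement of luciferase light output | benchmarks = low control with PBS replacing ATP, high control enzyme plus ATP without compound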
STAT1 blocker = STAT1 signaling inhibition. NIH 3T3 STAT1-luciferase reporter, IFN-gamma, luminescence. inhibition, % at 5.5 µM. hit rate 0.35% among 200,000. AID 920;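 active = inhibition above a set limit, the mean inhibition across all tested compounds plus 3 SD, cut at about 34% in these data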;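 note: 0% = IFN-gamma with DMSO and 100% = IFN-gamma with 300 µM nifuroxazide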
STAT3 activator = STAT3 signaling activation. activation (% of control), % at 5.6 µM. hit rate 0.91% among 190,000. U3A cells, IL-6 STAT3-luciferase reporter, luminescence; 100% = signal with IL-6 EC80 alone;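 active = activation above the screen-wide mean of compound activation plus 3 SD, cut at about 130% in these data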;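 note: 0% = background luminescence of wells with medium and substrate only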
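Material: STAT1-lacking human U3A cells, STAT3 luciferase reporter | Benchmarks: IL-6-only wells as 100% reference | Probe or stimulus: IL-6 (33 ng/mL) | Timing: Compound 1 h, then IL-6 6 h at 37 °C | Detection: Luminescence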
FLuc inh counter = inhibits firefly luciferase, flagging false hits in luciferase inhibition screens | ATPLite firefly luciferase biochemical luminescence, 10 min | hit rate 1.5% among 200,000 | AID 1006 | inhibition, % at 10 µM | P08659;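 active = inhibition above about 50% when tested at 10 µM, limit read from the data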
STAT3 inh = STAT3 signaling inhibition; U3A cells, IL-6 STAT3-luciferase reporter, luminescence; host cell line lacks STAT1; inhibition, % at 5.5 µM; hit rate 0.89% among 190,000; AID 862;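 active = inhibition above the mean inhibition across all screened compounds plus 3 SD, cut at about 44% in these data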;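 note: 0% = DMSO only wells and 100% = 100 µM nifuroxazide control wells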
STAT1 activator = increases IFN-gamma driven STAT1 reporter signal | NIH 3T3 STAT1-luciferase reporter, luminescence; 100% = IFN-gamma alone, no compound | activation (% of control), % at 5.5 µM | hit rate 2.6% among 200,000 | AID 932;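 active = activation above the screen-wide mean activation plus 3 SD, cut at about 130% in these data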;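 note: raw ratio to IFN-gamma control signal so 100% means no change and 0% no light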
An asterisk follows results filed as active; x = not tested or not shown. An excerpt weighted towards active compounds, which were near 4.9% of everything screened.

SMILES	FLuc act counter	STAT1 blocker	STAT3 activator	FLuc inh counter	STAT3 inh	STAT1 activator
O=C1c2ccccc2C(=O)N1OCc1cccc(Cl)c1	1	-1	91	4	16	101
CCN(CC)c1ccc(NC(=O)c2ccco2)cc1	0.2	-28	88	83*	20	127
O=c1sc(Nc2ccccc2)nc2ccsc12	1	-38	127	2	-33	137*
CC(=O)Nc1ccc(Br)cc1C(=O)C(=O)O	1.1	3	85	-10	16	97
COc1ccc2cc3c(N)c(C(=O)NCc4ccco4)sc3nc2c1	0.9	-41	98	14	7	137*
COc1ccccc1CC(NC(C)=O)C(=O)NC1CCN(C(=O)c2ccc([N+](=O)[O-])cc2)CC1 (stereo not drawn)	1	-1	104	-2	-1	101
COCc1nnc(NC(=O)c2ccccc2[N+](=O)[O-])s1	1	-4	104	0	-2	103
CCOC(=O)c1cc(-c2ccc(N)cc2)sc1N	0.9	-43	102	13	2	139*
CC1CCc2c(sc(Nc3nc4c(F)cccc4s3)c2C(N)=O)C1 (stereo not drawn)	1.1	4	110	-8	-9	97
Fc1cc(F)cc(NC(=S)N2CCC(c3ccccc3)C2)c1 (stereo not drawn)	0.9	-44	104	7	2	141*
Cc1cccnc1Sc1c([N+](=O)[O-])ncn1C	1	-8	103	-3	-3	107
COc1cc(/C=N/N2C(=O)c3ccccc3C2=O)ccc1O	0.4	8	100	57*	3	93
Cc1ccc(NC(=O)N/C=C/c2ccccc2)cc1	0.9	-50	103	12	-4	146*
O=C(Cn1cnc2ccccc2c1=O)Nc1nc2ccccc2s1	1	4	136*	0	-38	97
Cc1cccc(C)c1C(OCCN(C)C)C1CCCCC1 (stereo not drawn)	1.1	11	100	-9	-2	90
O=Nc1ccc(NOC(=O)c2ccc(Br)cc2)cc1	0.1	2	97	87*	10	98
CSc1nnc2c(n1)OC1(Nc3ccccc3-2)C(=O)Nc2ccccc21 (stereo not drawn)	1	-12	99	3	1	111
CC(=O)Nc1ccc2nc(-c3ccc(Br)o3)[nH]c2c1	0.7	-37	103	34	-4	133*
COc1cccc(OC)c1C(=O)Nc1cccnc1	1.1	-4	101	-6	1	102
COc1cccc(/C=N/NC(=O)c2ccc(-c3ccccc3)cc2)c1O	1	3	85	-4	16	97
O=C(COc1ccc2c(c1)CCC2)NCc1cccc(Cl)c1	1.1	-7	100	-7	-5	106
Cc1ccccc1OCC(=O)Nc1ccc(S(=O)(=O)Nc2ccccn2)cc1	1	-4	97	-4	6	104
CC(=O)N1CCN(S(=O)(=O)c2cccc(C(=O)Nc3nccs3)c2)CC1	1	-34	98	-4	4	131*
O=C1NC(=O)/C(=C/c2ccc(O)cc2)S1	0.7	-32	128	27	-22	130*
Clc1ccc(Br)cc1-c1nc(-c2ccncc2)no1	1	-40	110	-1	-8	137*
SMILES	FLuc act counter	STAT1 blocker	STAT3 activator	FLuc inh counter	STAT3 inh	STAT1 activator
CC(C)CCNC(=O)COc1ccc(N(C)S(=O)(=O)c2ccc(F)cc2)cc1	1.1	9	100	-8	6	93
Cc1csc(=N)n1-c1ccc(Cl)cc1	0.9	-40	96	11	8	137*
CSc1ccccc1NC(=O)c1cc2ncc(Br)cn2n1	1	-49	91	4	18	142*
CC(=O)Nc1cccc(C(=O)N/N=C/c2ccccc2F)c1	0.7	-48	101	35	-3	143*
NS(=O)(=O)c1ccc2nc(NC(=O)c3ccncc3)sc2c1	0.4	-4	91	64*	15	102
O=C1N(CN2CCN(c3cccc(Cl)c3)CC2)c2ccccc2C12OCCCO2	1.1	18	88	-7	20	83
O=C(N/N=C/c1sc(=O)n(-c2ccccc2)c1Cl)c1ccccc1	0.3	-53	91	67*	11	147*
O=C(Nc1nc(=O)c2ccccc2s1)c1ccccc1	0.4	-48	126	60*	-28	138*
Cc1nc2cc(NC(=O)CCS(=O)(=O)c3ccccc3)ccc2s1	0.8	-55	109	19	-12	150*
CCc1ccc(NC(=O)c2c(Cl)nc(C)c(Cl)c2C)cc1	1.1	10	81	-6	23	92
CN(C)c1ccc(N/C=C/C(=O)c2ccc(F)cc2)cc1	0.4	-10	73	58*	36	120
CCOC(=O)c1cccc(C(=O)Nc2nc3ccc(OC)cc3s2)n1	0.1	-15	69	91*	40	113
O=C(NNc1nc2c(F)cccc2s1)c1cc(=O)c2ccccc2o1	0.5	4	x	55*	x	95
O=C1/C(=C/c2ccco2)CCc2ccccc21	0.4	-6	104	61*	0	105
CCOC(=O)N1CCN(C(=O)c2ccc3c(=O)n(-c4ccc(OC)cc4)c(=S)[nH]c3c2)CC1	1	10	99	-3	8	91
CCOCCCNC(=S)N1CCC(NC(=O)C23CC4CC(CC(C4)C2)C3)CC1	1.1	0	92	-6	15	98
COc1ccc(C(=O)COC(=O)c2cc(S(=O)(=O)NCc3ccccc3)ccc2O)cc1	1	-3	94	-1	9	102
COc1ccc(NC(=O)c2ccc3c(c2)OCO3)cc1[N+](=O)[O-]	0.7	-41	97	26	6	139*
O=C(Nc1ccc(S(=O)(=O)N2CCCCC2)cc1)C1CCCN(C(=O)c2ccc(Cl)cc2)C1 (stereo not drawn)	1	5	94	-3	5	95
CCCCOC(=O)Nc1ccc(C(=O)OC)cc1	1	-27	94	1	9	125
Cc1ccc(NC(=O)CN(C)C(=O)c2ccc(S(=O)(=O)N(C)c3ccccc3)cc2)cc1	1	3	110	-4	-2	97
CCCNS(=O)(=O)c1ccc(OCC(=O)Nc2ccc3c(c2)OCO3)cc1	1	1	98	-3	5	99
CC1Oc2ccccc2C=C1/C=N/NC(=O)c1ccccc1 (stereo not drawn)	0.6	-37	107	44	-4	133*
CCC(C)NC(=O)CSc1nnc(-c2c[nH]c3ccccc23)o1 (stereo not drawn)	1	-7	101	-3	6	105
N=C(c1cccc([N+](=O)[O-])c1)N1CCCCC1	1.1	-5	98	-6	8	105
CC1=CC(=C2C(=O)c3ccccc3C2=O)C=C(C)N1C	0.8	-39	82	18	24	135*
COc1cc(N=CC2=C(O)c3ccccc3C2=O)cc(OC)c1	1	-53	89	-2	16	148*
CC(=O)c1ccc(N2Cc3ccccc3C2=NC(=O)c2cccs2)cc1	0.9	-39	65	11	43	135*

Screens deposited in PubChem BioAssay by several laboratories.
